Measurements from ChEMBL document CHEMBL1140117, “Structure-activity relationship studies for the peptide portion of the bladder epithelial cell antiproliferative factor from interstitial cystitis patients” (2008).
The source made the active and inactive calls. Starred links: 1 amine or outer side, 2 acyl side, 3 side chain; linkers in the order of their positions; H or OH if unused. Positions of bridges follow the written chain, without caps; N, C: chain ends. Non-standard residues stand in square brackets, D forms with d. Residues, ends and D or L forms follow the SMILES beside them. *: point of attachment. X3 = CC(=O)N[C@H]1[C@@H](O[C@H](C)[C@H](NO[*:2])C(=O)[*:1])O[C@H](CO)[C@H](O)[C@@H]1O[C@@H]1O[C@H](CO)[C@H](O)[C@H](O)[C@H]1O; X1 = CC(=O)N[C@@H]1[C@@H](O[C@@H]2O[C@H](CO)[C@H](O)[C@H](O)[C@H]2O)[C@@H](O)[C@@H](CO)O[C@@H]1*; X2 = CC1(C)OC[C@@H](C(=O)[*:2])N1[*:1]; NMeA = CN[C@@H](C)C(=O)O

Test system: not listed separately
Test: Antiproliferative activity against human bladder epithelial cells assessed as inhibition of [3H]thymidine incorporation after 48 hrs relative to as-APF
Type: functional, Epithelial cell
Design: scale not given: the % may be the effect or the level left
In short: (§1)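 Primary normal human bladder epithelial cells, explanted from cystoscopy biopsies, plated at 1.5 × 10⁴ cells/well in MEM with 10% heat-inactivated FBS. Congeners dissolved in acetonitrile/water (1:1), added in serum-free MEM in 10-fold dilutions up to the 25 µM assay cutoff. Incubated 48 h at 37 °C, 5% CO₂. ³H-thymidine uptake counted on filters. Activity expressed relative to the standard control run on each plate. Triplicates, at least two runs, ANOVA.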
Compound `CC(=O)N[C@H]1[C@@H](O[C@H](C)[C@H](N)C(=O)N[C@H](C(=O)N(C)[C@@H](C)C(=O)N[C@@H](C)C(=O)N[C@@H](C)C(=O)N[C@H](C(=O)N[C@H](C(=O)N[C@H](C(=O)N[C@@H](C)C(=O)O)C(C)C)C(C)C)C(C)C)C(C)C)O[C@H](CO)[C@H](O)[C@@H]1O[C@@H]1O[C@H](CO)[C@H](O)[C@H](O)[C@H]1O` (H-T(X1)V[NMeA]AAVVVA-OH) has an Activity of 0.05%.
With `CC(=O)N[C@H]1[C@@H](OC[C@H](N)C(=O)N[C@@H](CC(C)C)C(=O)N2CCC[C@H]2C(=O)N[C@@H](C)C(=O)N[C@@H](C)C(=O)N[C@H](C(=O)N[C@H](C(=O)N[C@H](C(=O)N[C@@H](C)C(=O)O)C(C)C)C(C)C)C(C)C)O[C@H](CO)[C@H](O)[C@@H]1O[C@@H]1O[C@H](CO)[C@H](O)[C@H](O)[C@H]1O` (H-S(X1)LPAAVVVA-OH) the Activity was 1%.
Work on `CC(=O)N[C@H]1[C@@H](OC[C@H](N)C(=O)N[C@H](C(=O)N2CCC[C@H]2C(=O)N[C@@H](C)C(=O)N[C@@H](C)C(=O)N[C@H](C(=O)N[C@H](C(=O)N[C@H](C(=O)N[C@@H](C)C(=O)O)C(C)C)C(C)C)C(C)C)C(C)C)O[C@H](CO)[C@H](O)[C@@H]1O[C@@H]1O[C@H](CO)[C@H](O)[C@H](O)[C@H]1O` (H-S(X1)VPAAVVVA-OH) yielded an Activity of 0.01%.

Test system: Epithelial cell
Test: Antiproliferative activity against human bladder epithelial cells assessed as inhibition of [3H]thymidine incorporation at <25 uM after 48 hrs relative to as-APF
Type: functional, cell-based
In short: as §1
For `CC(=O)N[C@H]1[C@@H](O[C@H](C)[C@H](N)C(=O)N[C@@H](CC(C)C)C(=O)N2CCC[C@H]2C(=O)N[C@@H](C)C(=O)N[C@@H](C)C(=O)N[C@H](C(=O)N[C@H](C(=O)N[C@H](C(=O)N[C@@H](C)C(=O)O)C(C)C)C(C)C)C(C)C)O[C@H](CO)[C@H](O)[C@@H]1O[C@@H]1O[C@H](CO)[C@H](O)[C@H](O)[C@H]1O` (H-T(X1)LPAAVVVA-OH), the Activity was “inactive”.
In the case of `CC(=O)N[C@H]1[C@@H](O[C@H](C)[C@H](N)C(=O)N[C@H](C(=O)N2CCC[C@H]2C(=O)N[C@@H](C)C(=O)NCC(=O)N[C@H](C(=O)N[C@H](C(=O)N[C@H](C(=O)NCC(=O)O)C(C)C)C(C)C)C(C)C)C(C)C)O[C@H](CO)[C@H](O)[C@@H]1O[C@@H]1O[C@H](CO)[C@H](O)[C@H](O)[C@H]1O` (H-T(X1)VPAGVVVG-OH), the Activity is reported as “inactive”.
For `CC(=O)N[C@H]1[C@@H](O[C@H](C)[C@H](N)C(=O)N[C@H](C(=O)N2CCC[C@H]2C(=O)N[C@@H](C)C(=O)N[C@@H](C)C(=O)N[C@H](C(=O)N[C@H](C(=O)N[C@@H](C)C(=O)N[C@H](C(=O)O)C(C)C)C(C)C)C(C)C)C(C)C)O[C@H](CO)[C@H](O)[C@@H]1O[C@@H]1O[C@H](CO)[C@H](O)[C@H](O)[C@H]1O` (H-T(X1)VPAAVVAV-OH), the Activity was “inactive”.
In the case of `CC(=O)N[C@H]1[C@@H](O[C@H](C)[C@@H]2NOC(=O)[C@H](C)NC(=O)[C@H](C(C)C)NC(=O)[C@H](C(C)C)NC(=O)[C@H](C(C)C)NC(=O)[C@H](C)NC(=O)[C@H](C)NC(=O)[C@@H]3CCCN3C(=O)[C@H](C(C)C)NC2=O)O[C@H](CO)[C@H](O)[C@@H]1O[C@@H]1O[C@H](CO)[C@H](O)[C@H](O)[C@H]1O` (VPAAVVVA; linker N-C via X3), the Activity is reported as “inactive”.
For `CC(=O)N[C@H]1[C@@H](O[C@H](C)[C@H](N)C(=O)N[C@H](C(=O)N2CCC[C@H]2C(=O)N[C@@H](C)C(=O)N[C@@H](C)C(=O)N[C@H](C(=O)N[C@H](C(=O)N[C@H](C(=O)N[C@@H](C)C(=O)N[C@@H](CCC(=O)O)C(=O)O)C(C)C)C(C)C)C(C)C)C(C)C)O[C@H](CO)[C@H](O)[C@@H]1O[C@@H]1O[C@H](CO)[C@H](O)[C@H](O)[C@H]1O` (H-T(X1)VPAAVVVAE-OH), the Activity was “inactive”.
In the case of `CC(=O)N[C@H]1[C@@H](O[C@H](C)[C@H](N)C(=O)N[C@H](C(=O)N2CCC[C@H]2C(=O)N[C@@H](C)C(=O)N[C@@H](C)C(=O)N[C@H](C(=O)N[C@H](C(=O)O)C(C)C)C(C)C)C(C)C)O[C@H](CO)[C@H](O)[C@@H]1O[C@@H]1O[C@H](CO)[C@H](O)[C@H](O)[C@H]1O` (H-T(X1)VPAAVV-OH), the Activity is reported as “inactive”.
In the case of `CC(=O)N[C@H]1[C@@H](O[C@H](C)[C@H](N)C(=O)N[C@H](C(=O)N2CCC[C@H]2C(=O)N[C@@H](C)C(=O)N[C@@H](C)C(=O)O)C(C)C)O[C@H](CO)[C@H](O)[C@@H]1O[C@@H]1O[C@H](CO)[C@H](O)[C@H](O)[C@H]1O` (H-T(X1)VPAA-OH), the Activity is reported as “inactive”.
For `CC(=O)N[C@H]1[C@@H](O[C@H](C)[C@H](N)C(=O)N[C@@H](Cc2ccc(O)cc2)C(=O)N2CCC[C@H]2C(=O)N[C@@H](C)C(=O)N[C@@H](C)C(=O)N[C@H](C(=O)N[C@H](C(=O)N[C@H](C(=O)N[C@@H](C)C(=O)O)C(C)C)C(C)C)C(C)C)O[C@H](CO)[C@H](O)[C@@H]1O[C@@H]1O[C@H](CO)[C@H](O)[C@H](O)[C@H]1O` (H-T(X1)YPAAVVVA-OH), the Activity was “inactive”.
In the case of `CC(=O)N[C@H]1[C@@H](O[C@H](C)[C@H](N)C(=O)N[C@H](C(=O)N2[C@H](C(=O)N[C@@H](C)C(=O)N[C@@H](C)C(=O)N[C@H](C(=O)N[C@H](C(=O)N[C@H](C(=O)N[C@@H](C)C(=O)O)C(C)C)C(C)C)C(C)C)COC2(C)C)C(C)C)O[C@H](CO)[C@H](O)[C@@H]1O[C@@H]1O[C@H](CO)[C@H](O)[C@H](O)[C@H]1O` (H-T(X1)V[X2]AAVVVA-OH), the Activity is reported as “inactive”.
With `CC[C@H](C)[C@H](NC(=O)[C@H](C)NC(=O)[C@H](C)NC(=O)[C@@H]1CCCN1C(=O)[C@@H](NC(=O)[C@@H](N)[C@@H](C)O[C@H]1O[C@H](CO)[C@H](O)[C@H](O[C@@H]2O[C@H](CO)[C@H](O)[C@H](O)[C@H]2O)[C@H]1NC(C)=O)C(C)C)C(=O)N[C@H](C(=O)N[C@H](C(=O)N[C@@H](C)C(=O)O)[C@@H](C)CC)C(C)C` (H-T(X1)VPAAIVIA-OH) the Activity was “inactive”.
For `CC(=O)N[C@H]1[C@@H](O[C@H](C)[C@H](N)C(=O)N[C@H](C(=O)N2CCC[C@H]2C(=O)NCCCCCCCCCCCC(=O)O)C(C)C)O[C@H](CO)[C@H](O)[C@@H]1O[C@@H]1O[C@H](CO)[C@H](O)[C@H](O)[C@H]1O`, the Activity was “inactive”.
With `CC(=O)N[C@H]1[C@@H](O[C@H](C)[C@H](N)C(=O)N[C@H](C(=O)N2CCC[C@@H]2C(=O)N[C@@H](C)C(=O)N[C@@H](C)C(=O)N[C@H](C(=O)N[C@H](C(=O)N[C@H](C(=O)N[C@@H](C)C(=O)O)C(C)C)C(C)C)C(C)C)C(C)C)O[C@H](CO)[C@H](O)[C@@H]1O[C@@H]1O[C@H](CO)[C@H](O)[C@H](O)[C@H]1O` the Activity was “inactive”.
In the case of `CC(=O)N[C@H]1[C@@H](O[C@H](C)[C@H](N)C(=O)N[C@H](C(=O)N2CCC[C@H]2C(=O)N[C@@H](C)C(=O)N[C@@H](C)C(=O)N[C@H](C(=O)N[C@@H](C(=O)N[C@H](C(=O)N[C@@H](C)C(=O)O)C(C)C)C(C)C)C(C)C)C(C)C)O[C@H](CO)[C@H](O)[C@@H]1O[C@@H]1O[C@H](CO)[C@H](O)[C@H](O)[C@H]1O`, the Activity is reported as “inactive”.
In the case of `CC(=O)N[C@H]1[C@@H](O[C@H](C)[C@H](N)C(=O)N[C@H](C(=O)N2CCC[C@H]2C(=O)N[C@@H](C)C(=O)N[C@@H](C)C(=O)N[C@H](C(=O)N[C@H](C(=O)N[C@H](C(=O)N[C@@H](C)C(=O)N[C@@H](CCCCN)C(=O)O)C(C)C)C(C)C)C(C)C)C(C)C)O[C@H](CO)[C@H](O)[C@@H]1O[C@@H]1O[C@H](CO)[C@H](O)[C@H](O)[C@H]1O` (H-T(X1)VPAAVVVAK-OH), the Activity is reported as “inactive”.
